ARFGAP1 inhibitor: inhibitors of rat ARFGAP1 GAP activity, primary screen, biochemical, fluorescence polarization, GDP tracer; Arfgap1-stimulated ARF1 GTP hydrolysis, GDP FP detection; inhibition, % at 16.5 µM; 360,000 compounds, 0.26% hits; AID 651572, 2012;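 active means inhibition above a per-plate limit, mean inhibition of low control wells plus 3 SD, cut at about 25% in these data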
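System: truncated rat Arfgap1 GAP domain / Medium: HEPES-based buffer, pH 7.5 / Also added: N-terminally truncated human ARF1-GTP substrate / Incubation: enzyme reaction 120 min at 25 °C after 20 min preincubation / Measured by: FP of antibody-bound GDP Alexa 633 tracer, ex 620/em 688 nm / Replicates: singlicate, each compound tested once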
PAFAH2 FP inh: PAFAH2 enzyme inhibitors, primary screen, biochemical, fluorescence polarization, human | 340,000 compounds, 0.99% hits | Platelet-activating factor acetylhydrolase 2, cytoplasmic (Homo sapiens), Q99487 | inhibition, % at 3.39 µM | recombinant PAFAH2, FP-rhodamine activity probe;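 active means inhibition above the mean over all tested compounds plus 3 SD, cut at about 30% in these data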;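 further: inhibitors block probe labeling of enzyme so polarization drops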
pPAFAH inh: pPAFAH enzyme inhibitors, primary screen, biochemical, fluorescence polarization, human. Platelet-activating factor acetylhydrolase (Homo sapiens), Q13093. recombinant pPAFAH, FP-rhodamine probe fluorescence polarization. inhibition, % at 3.39 µM. 330,000 compounds, 1.5% hits;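 active means inhibition above the mean inhibition across the screen plus 3 SD, cut at about 25% in these data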;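 further: inhibitors block binding of the rhodamine activity-based probe so polarization drops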
Target sequence (Q13093 whole entry, looked up): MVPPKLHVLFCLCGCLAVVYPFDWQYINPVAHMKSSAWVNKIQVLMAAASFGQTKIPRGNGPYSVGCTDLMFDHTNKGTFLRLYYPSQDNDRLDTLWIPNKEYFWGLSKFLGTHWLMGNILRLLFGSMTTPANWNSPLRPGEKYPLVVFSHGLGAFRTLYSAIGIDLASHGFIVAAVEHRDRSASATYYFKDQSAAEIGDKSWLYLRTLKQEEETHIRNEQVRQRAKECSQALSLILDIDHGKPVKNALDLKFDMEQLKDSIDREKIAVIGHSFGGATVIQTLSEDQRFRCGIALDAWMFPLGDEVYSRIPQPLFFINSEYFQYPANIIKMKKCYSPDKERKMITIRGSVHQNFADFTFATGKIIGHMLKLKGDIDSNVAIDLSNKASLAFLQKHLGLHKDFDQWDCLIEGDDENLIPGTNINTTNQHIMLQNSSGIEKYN
PAFAH1B2 inh: PAFAH1B2 enzyme inhibitors, primary screen, biochemical, fluorescence polarization, human; Platelet-activating factor acetylhydrolase IB subunit alpha2 (Homo sapiens), P68402; recombinant PAFAH1B2, FP-rhodamine activity probe; inhibition, % at 3.39 µM; 340,000 compounds, 1.2% hits;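 active means inhibition above the mean of all tested compounds plus 3 SD, cut at about 24% in these data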
PAFAH1B3 FP inh: PAFAH1B3 enzyme inhibitors, primary screen, biochemical, fluorescence polarization, human; Platelet-activating factor acetylhydrolase IB subunit alpha1 (Homo sapiens), Q15102; recombinant PAFAH1B3, FP-rhodamine probe; inhibition, % at 3.39 µM; 340,000 compounds, 0.28% hits; AID 492972, 2010;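 active means inhibition above the screen-wide average of all tested compounds plus 3 SD, cut at about 25% in these data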
ASAP1 inh: inhibitors of human ASAP1 ArfGAP activity, primary screen, biochemical, fluorescence polarization | inhibition, % at 16.5 µM | ASAP1-stimulated ARF1 GTP hydrolysis, GDP FP detection | Arf-GAP with SH3 domain, ANK repeat and PH domain-containing protein 1 (Homo sapiens), … | AID 624377, 2012 | 360,000 compounds, 0.19% hits; in the data active means inhibition above about 25%
Each line names hits and unclear results; the compound was inactive in the other large screens. A selection: hits, their analogues and other compounds. The true share with any hit is near 2.8%.

Cn1ccnc1C(=O)c1cc(SCC(=O)NCc2ccccc2)nc2ccccc12	none
Cc1ccc(N(C)C(=O)N2CCN(S(=O)(=O)c3ccc(C)cc3)CC2)cc1	none
CNS(=O)(=O)c1cccc(C(=O)OCC(=O)Nc2ccccc2F)c1	none
COC(=O)CCC/C=C1/SCC(NC(=O)c2ccccc2)C1O (stereo unspecified)	none
COc1cccc(-c2nc(-c3ccccc3)c(-c3ccccc3)[nH]2)c1OCC(=O)O	PAFAH1B2 inh 24 (no result: pPAFAH inh)
Cc1ccc(F)cc1CNC(=O)C1CCC(=O)N(CC2CCCCC2)C1 (stereo unspecified)	none
O=C(c1ccc([N+](=O)[O-])cc1)N1CCSC1c1ccc(Cl)cc1 (stereo unspecified)	PAFAH1B2 inh 29
Cc1ccc(C2N(C)C(=O)c3ccccc3N2C)cc1 (stereo unspecified)	none (no result: pPAFAH inh)
O=C(Cc1ccccc1)Nc1ccc(N2CCCC2)cc1	pPAFAH inh 33
COc1ccccc1NS(=O)(=O)c1ccc2[nH]c(=O)[nH]c2c1	none
O=C1c2ccccc2-c2n[nH]c(=O)c3ccc(N4CCCCC4)c1c23	pPAFAH inh 33
COc1ccc(C(=O)Nc2ccc(NS(=O)(=O)c3ccccc3)cc2)cc1OC	pPAFAH inh 33
COc1ccc(NC(=O)Nc2cc(C(=O)O)ccc2N2CC3CC(C2)c2cccc(=O)n2C3)c(OC)c1 (stereo unspecified)	none
CN(CC(=O)NC(=O)NC1CCCCC1)CC(=O)Nc1ccc(Cl)cc1	PAFAH1B2 inh 24
CCCc1cc(=O)oc2cc(C)c(CN3CCCC3)c(O)c12	pPAFAH inh 25
COc1ccc(C(=O)OCC(=O)c2ccc(Br)s2)c(OC)c1	PAFAH2 FP inh 30
COC(=O)c1sc(-c2ccc(C(C)(C)C)cc2)cc1NC(=O)CCC(=O)O	pPAFAH inh 26 (no result: PAFAH2 FP inh, PAFAH1B2 inh, PAFAH1B3 FP inh)
COc1ccc2c(c1)O[C@@H](c1cccc(C(F)(F)F)c1)[C@H](O)C2=O	PAFAH2 FP inh 71 (no result: ARFGAP1 inhibitor, ASAP1 inh)
O=C(/C=C/c1ccccc1)C1C(=O)c2ccccc2C1=O	none
CCC1CCC/C1=N\NC(=O)c1cc(C)[nH]n1 (stereo unspecified)	pPAFAH inh 34
Cc1ccc(NC(=O)CSC(C)C(=O)NCCc2ccccn2)cc1 (stereo unspecified)	none
CCOC(=O)N(C)c1c(CC)nc2c(OCc3ccc(C(F)(F)F)cc3)cccn12	none (no result: PAFAH2 FP inh, pPAFAH inh, PAFAH1B2 inh, PAFAH1B3 FP inh)
O=[N+]([O-])c1cc(S(=O)(=O)N2CCCC2)ccc1O	none
Cc1ccc2[nH]c(C(=O)O)c(NC(=O)[C@@H]3C[C@@H]3c3ccccc3)c2c1	PAFAH1B2 inh 31
O=C(c1ccccc1)c1ccc(CN2C(=O)c3ccccc3C2=O)o1	none
N#Cc1cccc(S(=O)(=O)NNC(=O)C23CC4CC(CC(C4)C2)C3)c1	PAFAH1B2 inh 26
CNc1ncnc2c1ncn2[C@H]1CN(Cc2cccc3ccccc23)C[C@@H](CO)O1	none (no result: PAFAH2 FP inh, pPAFAH inh, PAFAH1B2 inh, PAFAH1B3 FP inh)
Cc1ccc(S(=O)(=O)N2[C@@H](c3ccc(Br)cc3)C(C(=O)O)=CC[C@H]2c2ccc(C(C)C)cc2)cc1	PAFAH1B2 inh 89
COc1cc(C(=O)OCC(=O)NCc2ccco2)cc(OC)c1OC	none
CCOc1ccc(-c2cnc(NCc3cccc4ccccc34)n2CCOC)cc1	none
O=C1NC(=Nc2ccccc2)S/C1=C\c1cccnc1	none
O=C(O)CNc1nc(NCc2ccc(Cl)cc2)ccc1[N+](=O)[O-]	none (no result: PAFAH2 FP inh, pPAFAH inh, PAFAH1B2 inh, PAFAH1B3 FP inh)
COc1ccc2ccccc2c1/C=N/NC(=O)c1cccc(Br)c1	none
CN(CC(=O)Nc1ccc(C#N)cc1)Cc1ccc(Cl)cc1	PAFAH1B2 inh 31
COc1ccc(NS(=O)(=O)c2ccc(O)c(C(=O)OCC(=O)NC(C)C3CC4CCC3C4)c2)cc1 (stereo unspecified)	pPAFAH inh 31

High-throughput results deposited in PubChem BioAssay by The Scripps Research Institute Molecular Screening Center.
